The source of these data is ChEMBL document CHEMBL3286322, “Synthesis and anti-cholinesterase activity of new 7-hydroxycoumarin derivatives” (Eur J Med Chem, 2014).

For series [1], the target named is T1, Acetylcholinesterase (Electrophorus electricus, UniProt O42275). In words: Inhibition of electric eel AChE using acetylthiocholine iodide as substrate by spectrophotometer analysis.
Another series addresses Cholinesterase (Equus caballus, UniProt P81908). As to the kind of experiment: Inhibition of equine serum BChE using butyrylthiocholine iodide as substrate by spectrophotometer analysis. The method in brief:
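Compound stocks were made in DMSO/ethanol (1:9) and diluted to final concentrations with 0.1 M potassium phosphate buffer, pH 8.0. IC50 values are mean ± SE of three independent experiments.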

Series [2] in a line: Antioxidant activity assessed as ferric ion reducing activity using fe3+-TPTZ measured per gram of protein by FRAP assay. The class given is functional. An outline of the steps:
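Reducing power measured against a FRAP reagent prepared by mixing acetate buffer (pH 3.6), 10 mM TPTZ in 40 mM HCl, and 20 mM ferric chloride hexahydrate. Test compounds act as reductants, converting the ferric tripyridyl triazine complex to the blue ferrous form, which is read colorimetrically. The method follows Benzie and Strain.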

Series [3] in a line: Cytotoxicity against rat PC12 cells at 1 to 10 uM. The class given is cell-based. The settings on record: pc-12, 10 µM.
The nature of series [4]: Neuroprotective activity in rat PC12 cells assessed as inhibition H2O2-induced reduction of cell viability at 1 to 10 uM after 24 hrs by MTT assay. The class given is functional, cell-based. The settings on record: PC-12. The method in brief:
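PC12 cells differentiated with NGF (50 ng/ml) in serum-free medium for 5 days, until neurite outgrowth was seen by microscopy. Cells were pre-incubated with compound at 1, 5 or 10 for 3 h, then exposed to H2O2 (300). Viability was expressed relative to the H2O2-only group. A reference compound was run at 5.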
A general note: Tetrazolium assays rely on reduction of a dye to a coloured formazan, in cell work by metabolically active cells.

The target in series [5] is T1, Acetylcholinesterase. In words: Inhibition of electric eel AChE using acetylthiocholine as substrate by Lineweavere-Burk plot. An outline of the steps: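 Compound stocks were made in DMSO/ethanol (1:9) and diluted in 0.1 M potassium phosphate buffer, pH 8.0. Initial AChE velocity was measured at inhibitor levels of 0, 0.64, 1.27 and 2.55 across varied acetylthiocholine concentrations. Inhibition type was read from a Lineweaver–Burk plot, and Ki was calculated from a secondary plot.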

Series [6] is described as follows: Neuroprotective activity in rat PC12 cells assessed as inhibition H2O2-induced reduction of cell viability at 5 uM after 24 hrs by MTT assay. The class given is functional, cell-based. The settings on record: PC-12. The method in brief: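 PC12 cells were differentiated in serum-free medium with NGF (50 ng/ml) for 5 days until neurite outgrowth appeared. Cells were preincubated with compound at 1, 5 or 10 for 3 h, then challenged with H2O2 (300). Viability is expressed relative to the H2O2-treated group.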

The source made the active and inactive calls. The calls are words filed in the database; no cut-off is given here.

One may read the IC50 as the concentration at which inhibition is half-maximal. Read a low IC50 as greater potency. By Ki is commonly meant the dissociation constant of the complex between target and ligand, obtained from inhibition or displacement. A lower Ki goes with tighter binding.

Cholinesterase, sequence (P81908 whole entry): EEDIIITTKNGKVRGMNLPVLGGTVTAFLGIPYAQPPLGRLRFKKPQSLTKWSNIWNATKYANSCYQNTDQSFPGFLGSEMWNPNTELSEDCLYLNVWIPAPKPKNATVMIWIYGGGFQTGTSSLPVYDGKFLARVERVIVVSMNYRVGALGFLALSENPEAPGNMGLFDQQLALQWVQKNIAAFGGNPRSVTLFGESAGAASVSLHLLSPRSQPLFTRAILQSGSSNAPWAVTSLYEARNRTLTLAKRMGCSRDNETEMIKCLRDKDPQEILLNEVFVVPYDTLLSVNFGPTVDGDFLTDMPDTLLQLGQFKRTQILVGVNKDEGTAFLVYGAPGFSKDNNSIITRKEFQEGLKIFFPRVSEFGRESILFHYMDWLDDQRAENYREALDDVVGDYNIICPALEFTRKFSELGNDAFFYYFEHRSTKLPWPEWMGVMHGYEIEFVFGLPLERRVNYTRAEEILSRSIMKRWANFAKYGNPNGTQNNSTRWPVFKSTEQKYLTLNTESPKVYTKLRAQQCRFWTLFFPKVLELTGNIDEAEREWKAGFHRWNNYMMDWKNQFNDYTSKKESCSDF
T1 sequence (O42275 whole entry): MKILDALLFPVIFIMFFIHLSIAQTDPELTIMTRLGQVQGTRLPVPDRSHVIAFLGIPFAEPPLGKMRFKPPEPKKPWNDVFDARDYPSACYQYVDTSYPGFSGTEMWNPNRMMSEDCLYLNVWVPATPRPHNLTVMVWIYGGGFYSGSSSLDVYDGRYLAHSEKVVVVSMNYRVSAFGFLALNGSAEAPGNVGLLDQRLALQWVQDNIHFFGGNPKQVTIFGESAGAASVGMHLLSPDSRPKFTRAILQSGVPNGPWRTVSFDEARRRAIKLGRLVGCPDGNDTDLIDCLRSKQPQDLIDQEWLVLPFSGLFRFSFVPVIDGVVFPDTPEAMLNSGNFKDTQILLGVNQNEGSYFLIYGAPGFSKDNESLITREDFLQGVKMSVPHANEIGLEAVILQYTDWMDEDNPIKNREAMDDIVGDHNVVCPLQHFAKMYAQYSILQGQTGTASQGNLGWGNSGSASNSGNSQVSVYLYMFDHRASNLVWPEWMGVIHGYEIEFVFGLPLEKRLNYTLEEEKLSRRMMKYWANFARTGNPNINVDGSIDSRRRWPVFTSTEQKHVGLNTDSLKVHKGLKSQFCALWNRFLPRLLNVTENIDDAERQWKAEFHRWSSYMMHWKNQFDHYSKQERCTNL

As for `Cc1cc(=O)oc2cc(OCCCC(=O)N3CCC(O)(c4ccc(Br)cc4)CC3)ccc12`, the IC50 at Acetylcholinesterase [1] worked out at 34.6 µM; at Cholinesterase, 141 µM. Besides, in series [2], the Activity worked out at 0.06 µmol.
Regarding `O=C(CCCOc1ccc2ccc(=O)oc2c1)N1CCN(c2ccccc2O)CC1`, the half-inhibitory concentration (IC50) worked out at 7 µM at Acetylcholinesterase [1] and 280 µM at Cholinesterase. Moreover, the Activity in series [2] is 2.82 µmol.
In the case of `O=C(COc1ccc2ccc(=O)oc2c1)NC1CCN(Cc2ccccc2)CC1`, the concentration for half-maximal inhibition (IC50) was found to be 1.6 µM against Acetylcholinesterase [1] and 42 µM on Cholinesterase. Moreover, the Activity is 0.06 µmol in series [2] and “Non-toxic” in series [3]. The outcome in series [4] was Active. The compound further gave a Ki on Acetylcholinesterase [5] of 1.32 µM.
In the case of `Cc1cc(=O)oc2cc(OCCCC(=O)N3CCN(c4ccc(F)cc4)CC3)ccc12`, the IC50 was 41.6 µM at Acetylcholinesterase [1] and 24 µM on Cholinesterase. In addition, the Activity in series [2] is 0.08 µmol.
On the same counts, the results for `O=C(CCCOc1ccc2ccc(=O)oc2c1)N1CCC(Cc2ccccc2)CC1` are 6.9 µM, 387 µM and 1.61 µmol.
Take `Cc1cc(=O)oc2cc(OCCCC(=O)N3CCN(c4ccccc4O)CC3)ccc12`: the half-inhibitory concentration (IC50) at Acetylcholinesterase [1] turned out to be 6.2 µM; at Cholinesterase, 184 µM. In series [2], the Activity came to 2.01 µmol.
Take `COc1ccc(CCNC(=O)COc2ccc3ccc(=O)oc3c2)cc1OC`: the IC50 against Acetylcholinesterase [1] was 74 µM; on Cholinesterase, 163 µM. For the same compound, in series [2], the Activity came to 5.43 µmol.
On the same counts, the results for `Cc1cc(=O)oc2cc(OCCCC(=O)N3CCN(c4ccccc4F)CC3)ccc12` are 16.4 µM, 29 µM and 0.1 µmol.
As for `Cc1cc(=O)oc2cc(OCCCC(=O)N3CCN(c4ccccc4)CC3)ccc12`, the half-inhibitory concentration (IC50) on Acetylcholinesterase [1] stood at 20.8 µM; at Cholinesterase it was 68 µM. Besides, the Activity in series [2] is 0.07 µmol.
Take `O=C(CCCOc1ccc2ccc(=O)oc2c1)N1CCN(c2ccccc2F)CC1`: the IC50 against Acetylcholinesterase [1] worked out at 6.9 µM; against Cholinesterase, 15 µM. In addition, the Activity in series [2] was found to be 0.15 µmol.
For `O=C(COc1ccc2ccc(=O)oc2c1)N1CCN(c2ccccc2)CC1` the same measures were 33 µM, 50 µM and 1.94 µmol.
Turning to `O=C(CCCOc1ccc2ccc(=O)oc2c1)N1CCN(c2ccc(Cl)c(Cl)c2)CC1`, the IC50 on Acetylcholinesterase [1] came out at 26 µM; on Cholinesterase, 80 µM. Further, the Activity in series [2] worked out at 0.78 µmol.
Turning to `O=C(CCCOc1ccc2ccc(=O)oc2c1)N1CCN(c2ccc(F)cc2)CC1`, the results for the IC50 against Acetylcholinesterase [1] and on Cholinesterase were 50 µM and 75 µM, respectively. In series [2], the Activity turned out to be 1.37 µmol.
Regarding `O=c1c(O)c(-c2ccc(O)c(O)c2)oc2cc(O)cc(O)c12`, in series [2], the Activity came to 10.8 µmol. The result in series [6] was Active.
For the compound `Cc1cc(=O)oc2cc(OCCCC(=O)N3CCN(c4ccc(Cl)c(Cl)c4)CC3)ccc12`, the figures for the IC50 against Acetylcholinesterase [1] and against Cholinesterase were 4.38 µM and 250 µM, respectively. Moreover, the Activity in series [2] amounted to 0.05 µmol.
Turning to `O=C(COc1ccc2ccc(=O)oc2c1)N1CCC(Cc2ccccc2)CC1`, the concentration for half-maximal inhibition (IC50) against Acetylcholinesterase [1] amounted to 9.8 µM; on Cholinesterase, 46 µM. For the same compound, the Activity in series [2] worked out at 0.05 µmol.
Regarding `O=C1O[C@H]([C@@H](O)CO)C(O)=C1O`, the Activity in series [2] worked out at 7.26 µmol.
With `O=C(COc1ccc2ccc(=O)oc2c1)N1CCN(c2ccccc2F)CC1`, the figures for the IC50 at Acetylcholinesterase [1] and at Cholinesterase were 34.5 µM and 86 µM, respectively. For the same compound, the Activity in series [2] came out at 0.07 µmol.
Consider `O=C(COc1ccc2ccc(=O)oc2c1)N1CCN(c2ccc(Cl)c(Cl)c2)CC1`, for which the IC50 at Acetylcholinesterase [1] came out at 26.8 µM; at Cholinesterase it was 120 µM. In addition, in series [2], the Activity was found to be 2.01 µmol.
On the same counts, the results for `O=C(CCCOc1ccc2ccc(=O)oc2c1)N1CCN(c2ccccc2)CC1` are 3.43 µM, 120 µM and 1.13 µmol.
In the case of `O=C(CCCOc1ccc2ccc(=O)oc2c1)N1CCC(O)(c2ccc(Br)cc2)CC1`, the IC50 on Acetylcholinesterase [1] is 73 µM; against Cholinesterase, 180 µM. Moreover, the Activity in series [2] worked out at 0.03 µmol.
